# Source: PubChem BioAssay
# TLR9-MyD88 inh – inhibitors of TLR9-MyD88 association in cells, primary screen, cell-based, CHO, BLA complementation, fluorescence. Toll-like receptor 9 (Homo sapiens) + Myeloid differentiation primary response protein …. CCF4 FRET ratio. inhibition, % at 4.98 µM. actives 0.21% (n = 340,000);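 active = inhibition above the mean over all tested compounds plus 3 SD, cut at about 21% in these data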;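 also: 0% = DMSO only wells and 100% = clavulanate BLA inhibitor control wells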
# MC4R ag barr – MC4R agonists recruiting beta-arrestin, primary screen, cell-based, luminescence, agonist arm of biased-ligand search. AID 540308, 2011. U2OS MC4R beta-arrestin complementation; percent of melanotan II response, DMSO zero. actives 0.98% (n = 360,000). activation, % at 8.9 µM. Melanocortin receptor 4 (Homo sapiens), P32245;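 active = activation above a per-plate cutoff, the mean activation of sample wells on that plate plus 3 SD, cut at about 8% in these data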
# Target sequence (P32245 whole entry, looked up): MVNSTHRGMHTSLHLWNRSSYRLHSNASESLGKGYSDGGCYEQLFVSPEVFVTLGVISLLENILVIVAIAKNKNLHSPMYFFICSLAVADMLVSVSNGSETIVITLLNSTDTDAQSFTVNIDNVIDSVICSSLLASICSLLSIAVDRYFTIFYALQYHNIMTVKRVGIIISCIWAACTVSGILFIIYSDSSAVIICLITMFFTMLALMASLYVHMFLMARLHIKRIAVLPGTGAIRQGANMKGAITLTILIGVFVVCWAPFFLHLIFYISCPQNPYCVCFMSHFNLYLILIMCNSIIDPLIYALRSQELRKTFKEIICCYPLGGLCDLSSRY
# TLR4 MyD88 comp – inhibitors of TLR4-MyD88 association in cells, primary screen, cell-based, HeLa CL3-4, BLA complementation, FRET ratio; HeLa CL3-4 TLR4/MyD88 BLA complementation; inhibition, % at 8.4 µM; AID 861, 2007; Toll-like receptor 4 (Homo sapiens) + Myeloid differentiation primary response protein …; actives 0.18% (n = 200,000); in the data active = inhibition above about 25%;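 also: 0% = vehicle and 100% = reference inhibitor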
# MIN6 prolif-1 – inducers of MIN6 beta-cell proliferation, primary screen, ATP luminescence, uHTS; MIN6 cells proliferation, ATPlite luminescence, 48 h; cells starved in 0.2% serum; 100% = growth in 10% serum; proliferation, % at 10 µM; actives 0.29% (n = 330,000);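 active = compounds whose signal lies at least 3.5 SD above the mean of all wells on their plate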;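 also: 0% = DMSO-treated cells in low-serum medium and 100% = 10% serum control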
# NOD2-RIPK2 inh – NOD2-RIPK2 binding disruptors in cells, primary screen, fluorescence, CHO cells, BLA complementation | CCF4 ratio | inhibition, % at 4.98 µM | actives 0.38% (n = 360,000) | AID 624267, 2012; in the data active = inhibition above about 21%;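 also: 0% = vehicle only and 100% = reference blocker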
# MC4R antag cAMP – MC4R antagonists of cAMP signaling, primary screen, cell-based, TR-FRET, antagonist arm of biased-ligand search; actives 0.48% (n = 360,000); MC4R-expressing cells, MTII-stimulated cAMP, LANCE TR-FRET; inhibition, % at 6.5 µM; Melanocortin receptor 4 (Homo sapiens), P32245;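 active = inhibition above its plate's cutoff, the mean of tested wells on that plate plus 3 SD, cut at about 29% in these data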;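 also: 0% = Melanotan II alone and 100% = Melanotan II plus saturating MCL0020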
#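 Assay system: U2OS cells stably expressing human melanocortin 4 receptor (MC4R) / Dosing: 6.5 µM / Timing: compound 30 min, challenge 1 h, detection 1 h / Measured by: Eu-cAMP/anti-cAMP TR-FRET, emission 671 nm / Replicates: singlicate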
# MIN6 prolif-2 – inducers of beta-cell proliferation in MIN6, confirmation, MIN6 cells, mouse; AID 463095, 2010; 920 tested, under 10 active; proliferation increase, % at 50 µM; ATPlite luminescence, 48 h; cells kept in 0.2% serum; scaled between 0.2% and 10% serum; shares compounds with MIN6 prolif-1;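 active = proliferation increase above 40% at any of the four tested concentrations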
# Numbers without * were called inactive; . = no result given. Only some compounds are listed: those with a hit (about 2.1% of all), similar ones and a draw of the others.
SMILES,TLR9-MyD88 inh,MC4R ag barr,TLR4 MyD88 comp,MIN6 prolif-1,NOD2-RIPK2 inh,MC4R antag cAMP,MIN6 prolif-2
CC(=O)Nc1ccc(S(=O)(=O)N[C@@H](C)C(=O)OCC(=O)NC2CCCC2)cc1,3.1,-1.2,.,6.9,-10.9,3.5,.
CC(CC(=O)Nc1ccccc1)NCCCN1CCCC1=O (centres undefined),-5.5,3.5,.,-1.8,8.8,3.7,.
COc1ccc(CCN(Cc2ccccn2)C(=S)Nc2cccc(C)c2)cc1OC,-8.0,0.4,-4.2,8.7*,1.3,4.5,-6.2
CC(C)CC(C(=O)NC1CCCCC1)N(Cc1cccs1)C(=O)c1snc(C(N)=O)c1N (centres undefined),-2.4,4.3,5.8,7.1*,-0.9,4.5,-6.4
Brc1cccc(-c2nnc(SCc3ccon3)n2-c2ccccc2)c1,-14.1,-2.2,-9.5,11.8*,-4.5,14.0,-6.2
Cn1c2ccccc2c2cc(/C=N/NC(=O)c3ccc(O)cc3O)ccc21,-4.3,-2.1,.,0.8,-0.3,9.8,.
Nc1nc(NCCc2ccccc2)nc(NCc2ccccc2)c1[N+](=O)[O-],-1.1,1.4,.,-1.6,-6.0,-15.2,.
COc1ccc(Nc2nc(N(C)c3ccccc3)nc(N)c2[N+](=O)[O-])cc1,5.5,4.1,.,10.1*,5.6,7.9,3.8
O=C(OCc1ccccc1)c1cnc(Cl)c(Cl)c1,-2.2,0.8,.,-2.0,10.6,25.6,.
CNC(=O)CC1C(=O)N(c2ccc(Cl)cc2)C(=S)N1NC(=O)c1cccc(F)c1 (centres undefined),4.1,-0.8,.,9.8*,-4.2,3.2,-6.4
Cc1cc2c(ncn2C(C)C)c(NS(=O)(=O)c2ccc(F)cc2)c1C,9.3,0.7,10.6,8.9*,9.0,3.2,-4.4
N/N=C/C(=N\Nc1ccc(Cl)cc1)C(=O)c1ccncc1,3.1,0.3,.,9.8*,1.9,-0.1,0.5
CC(OC(=O)c1ccco1)C(=O)Nc1ccc(C(F)(F)F)cc1 (centres undefined),3.4,1.1,.,-1.3,-5.7,1.2,.
Cc1cccc(N2CCN(CCCNC(=O)c3ccc(NC(=O)C4=CSCCO4)cc3)CC2C)c1 (centres undefined),-5.5,-0.3,.,-3.4,-3.5,11.6,.
Cc1ccc(S(=O)(=O)Cn2nnnc2C(CC(C)C)N2CCN(C3CCCC3)CC2)cc1 (centres undefined),3.0,-0.8,.,-0.7,3.1,-2.1,.
CCOc1nc(Nc2ccccc2F)nc(OCC)n1,0.5,-1.5,.,5.0*,2.6,-0.3,-2.2
c1cncc(-c2nc(N3CCOCC3)c3ccccc3n2)c1,8.6,0.4,8.2,4.8*,-1.7,-4.5,2.4
CN(C)c1nc(N(C)C)nc(N(C#N)CCOc2ccccc2)n1,-13.1,-1.1,-4.4,9.9*,2.0,5.1,-6.1
O=c1c2cc(N3CCOCC3)ccc2[nH]c(=S)n1CCc1ccccc1,8.9,-1.0,-2.5,-2.3,4.4,8.7,.
COc1ccc(CC(=O)Nc2cccc(-c3nnc(-c4ccc(C)cc4)o3)c2)cc1OC,2.4,2.1,9.0,-1.3,-2.8,5.7,.
NC(=S)c1csc(CCNC(=O)c2ccccc2)n1,-2.8,-0.6,.,.,1.4,3.2,.
Cc1ccccc1OCC(=O)NC1CCCCCCC1,-0.7,2.5,.,6.0*,3.7,3.3,-6.5
